Source: PubChem BioAssay
CaV13 FRET inh – Primary screen for inhibitors of IQ motif and Ca2+-dependent inactivation inhibitor domain binding in CACNA1D, Förster resonance energy transfer in living cells, … | HEK cells, CFP/YFP FRET ICDI-IQ, plate reader, 10 min; percent FRET-ratio fall versus neutral wells | inhibition, % at 12.3 µM | actives 0.098% (n = 340,000);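 active = mean replicate inhibition of at least 30% and at least 1% of replicates passing that level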;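 also: 0% = median of the neutral control wells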
CAL PDZ FP-1 – inhibitors of human CAL PDZ peptide binding; purified CAL PDZ, TMR-peptide fluorescence polarization, 1 h; inhibition, % at 20 µM; Q9HD26; actives 0.02% (n = 330,000);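 active = highest replicate inhibition of at least 40%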;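 also: plate controls were DMSO neutral control wells for no effect and unlabeled competitor peptide control wells for full effect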
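material = purified tagged CAL PDZ domain construct (CerCALP) | compound dosing = 20 µM, one dose | times = 1 h at RT | measured by = fluorescence polarization from S- and P-plane intensities, G-factor corrected | read-out = inhibition from polarization loss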
CAL PDZ FP-2 – CAL PDZ (human) peptide binding inhibition. Q9HD26. purified CAL PDZ, TMR-peptide fluorescence polarization, 1 h. inhibition, % at 24.9 µM. actives 0.92% (n = 300,000);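 active = mean inhibition of at least 30% with at least half of replicates also reaching 30%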;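 also: 0% = DMSO neutral control and 100% = excess unlabeled competitor peptide PRC23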
ARNT TACC3 PPI – disrupts binding between human ARNT and TACC3 | AlphaScreen His-ARNT PAS-B/GST-TACC3 binding, luminescence; TACC3 fragment carries E629A point mutation | AID 623870 | inhibition, % at 9.99 µM | actives 0.66% (n = 390,000);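 active = mean inhibition of replicates at least 50% and at least half of replicates each reaching 50%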;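 also: 0% = complete ARNT plus TACC3 wells and 100% = ARNT alone without TACC3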
Active calls of the source: *; / = no result given; + = active, no number. The list is not random: actives were taken first. Their share in the collection is about 1.2%.

SMILES	CaV13 FRET inh	CAL PDZ FP-1	CAL PDZ FP-2	ARNT TACC3 PPI
c1ccc(-c2nc(-c3ccccn3)nc(-c3ccccn3)n2)nc1	-2	0	-7	51*
C[C@H](CO)N1C[C@H](C)[C@H](CN(C)S(=O)(=O)c2ccc(Cl)cc2)Oc2ccc(NC(=O)Cc3ccccc3)cc2CC1=O	/	/	/	1
OCCNc1ncnc2c1c(-c1ccccc1)c(-c1ccccc1)n2Cc1ccco1	-6	-2	66*	18
CCc1ccc(N2C(=O)CC(N3CCN(Cc4ccc5c(c4)OCO5)CC3)C2=O)cc1 (stereo not drawn)	7	-1	85*	-5
[O-][n+]1cccc2cccc(O)c21	-5	0	49*	53*
Cc1ccc(S(=O)(=O)N(C)C[C@H]2OCCCC[C@@H](C)Oc3ccc(NS(=O)(=O)c4cccs4)cc3C(=O)N([C@@H](C)CO)C[C@H]2C)cc1	/	/	/	16
COc1ccc(/C=C/C(=O)OCC(=O)Nc2ccc(S(N)(=O)=O)cc2)cc1OC	-6	-1	45*	-2
Cc1ccc(C)c(OCC(=O)Nc2ccc3c(c2)OCO3)c1	-9	-1	-3	0
COc1ccc(OC)c2[nH]c(=O)c(CCNS(=O)(=O)c3ccc(Cl)cc3)cc12	/	-3	-3	48*
CN1CCN(C(=O)C[C@@H]2CC[C@H]3[C@@H](COC[C@@H](O)CN3C(=O)Cc3ccccc3)O2)CC1	/	/	/	-1
COCC(=O)Nc1ccc2c(c1)OC[C@H](C)N(CCc1ccccc1)C[C@H](C)[C@H](OC)CN(C)C2=O	/	/	/	-2
Fc1ccc(Cn2cc(C(=S)N3CCOCC3)c3ccccc32)cc1	-4	15	52*	-1
COc1ccccc1C(=O)Oc1ccccc1C(=O)Nc1ccccc1	-6	-1	74*	1
O=C(COC(=O)c1ccc2ncsc2c1)NCc1ccc(F)cc1	-5	0	54*	-12
O=S(=O)(c1ccc(-n2cnnn2)cc1)N1CCN(c2ccccc2F)CC1	-14	-3	-1	-2
C[C@@H]1CN([C@@H](C)CO)C(=O)Cc2cc(NS(=O)(=O)c3ccccc3)ccc2O[C@H]1CN(C)S(=O)(=O)c1ccccc1	/	/	/	-2
CCCC(=O)Nc1ccc2c(c1)C(=O)N(C)[C@H]1CC[C@@H](CC(=O)NCC3CC3)O[C@H]1CO2	/	/	/	0
Cc1noc(C)c1S(=O)(=O)Nc1ccc2c(c1)C(=O)N([C@@H](C)CO)C[C@@H](C)[C@H](CN(C)S(=O)(=O)c1c(C)noc1C)OCCCC[C@@H](C)O2	/	/	/	-2
O=C(Nc1nnc(C2=COCCO2)o1)c1cccc(F)c1	-6	-2	-3	40
CN1C(=O)c2cc(NC(=O)Cc3ccccc3)ccc2OC[C@H]2O[C@H](CC(=O)O)CC[C@@H]21	/	/	/	-7
O=C1CSC(=S)N1/N=C/c1cccnc1	-14	0	-5	39*
CC(=O)Nc1ccc2nc(-c3cccn3C)[nH]c2c1	-5	1	35*	-3
C[C@H]1CN([C@@H](C)CO)C(=O)c2ccccc2-c2ccccc2CO[C@H]1CN(C)C(=O)c1ccc(F)cc1	/	/	/	-10
Fc1cccc(COc2ccccc2C(=S)N2CCCC2)c1	0	/	43*	4
CC12CCC(=O)N1C(C(=O)N1CCN(c3ccccc3)CC1)CS2 (stereo not drawn)	-7	0	/	-8
SMILES	CaV13 FRET inh	CAL PDZ FP-1	CAL PDZ FP-2	ARNT TACC3 PPI
CC(=O)N1CCc2cc(S(=O)(=O)NCC(=O)NCc3ccc(Cl)cc3)ccc21	-2	-1	+	6
O=C(NN=Cc1ccccc1O)C1CC1	-10	-1	-2	39*
CC(C)NC(=O)Nc1ccc2c(c1)C(=O)N([C@@H](C)CO)C[C@@H](C)[C@H](CN(C)CC1CC1)OCCCC[C@@H](C)O2	/	/	/	-2
CC1CCN(S(=O)(=O)N2CCC(C(=O)NC3CCCC3)CC2)CC1	76*	-3	0	-9
O=C(NC1CCCC1)C1CCCN(S(=O)(=O)c2ccc(-n3cnnn3)cc2)C1 (stereo not drawn)	-4	/	33*	-6
O=C1CSC(=S)N1N=Cc1cccc2ccccc12	-4	0	-4	37
C[C@H](CO)N1C[C@H](C)[C@@H](CN(C)Cc2ccc(-c3ccccc3)cc2)Oc2ccc(NC(=O)Cn3cnnn3)cc2CC1=O	/	/	/	7
C[C@H](CO)N1C[C@H](C)[C@H](CN(C)C(=O)NC2CCCCC2)Oc2ncc(/C=C/c3ccccc3)cc2C1=O	/	/	/	7
C=CCNC(=S)NNC(=O)c1cccn(Cc2ccc(Cl)cc2)c1=O	-4	-2	-3	52*
CC(C)NC(=O)N(C)C[C@@H]1Oc2ccc(N(C)C)cc2CC(=O)N([C@H](C)CO)C[C@H]1C	/	/	/	48*
CCCNC(=O)C[C@H]1CC[C@@H]2[C@H](COC[C@H](O)CN2C(=O)Nc2cccc(Cl)c2)O1	/	/	/	-3
C[C@@H]1CN([C@@H](C)CO)C(=O)c2cc(C3=CCCC3)cnc2O[C@H]1CN(C)C(=O)CN(C)C	/	/	/	1
CCC1CCCCN1CCCNC(=O)c1c(O)nc2ccccn2c1=O (stereo not drawn)	-3	-1	78*	1
CC(C)CC#Cc1ccc2c(c1)O[C@@H](CN(C)Cc1ccccn1)[C@H](C)CN([C@H](C)CO)S2(=O)=O	/	/	/	0
O=C(Nc1cccnc1)c1cc(-c2ccccc2)on1	-5	/	122*	-3
COCC1CCN(C(=O)c2ccc3oc(C(C)C)nc3c2)C1 (stereo not drawn)	-5	/	/	/
CC1CC(C)CN(C(=O)CCn2c(=O)oc3ccccc32)C1 (stereo not drawn)	-3	14	45*	-3
CCOC(=O)Cc1nnc(Nc2cccc(C)c2)c2ccccc12	-6	-1	-7	-1
COc1ccc(NC2=C(NC(C)=O)C(=O)c3ccccc3C2=O)cc1	-5	-1	-6	-5
O=C(NCC[C@@H]1CC[C@@H](NS(=O)(=O)c2ccc(F)cc2)[C@H](CO)O1)Nc1ccc(Cl)cc1	/	/	/	6
COc1ccc(S(=O)(=O)Nc2cccc3c2O[C@H](CN(C)C(=O)Nc2ccc4c(c2)OCO4)[C@H](C)CN([C@@H](C)CO)C3=O)cc1	/	/	/	-9
O=C(NCc1cccc(Cl)c1)C1CCC(=O)N(CCCN2CCCC2=O)C1 (stereo not drawn)	-9	0	70*	-8
COc1cc([N+](=O)[O-])cc(/C=N/NC(=O)c2cc(C)nc3ccccc23)c1O	1	-1	14	64*
O=C(Nc1nnc(-c2ccco2)o1)c1ccc2ccccc2c1	-6	-2	-2	-1
CC1CCN(C(=O)COc2ncnc3ccccc23)CC1	-6	-1	49*	-12
CCCCc1c(O)nc(SCC(=O)NC(C)(C)C)n(-c2ccccc2C)c1=O	-4	-1	4	8
O=C(COC(=O)c1ccccc1O)Nc1cccc(S(=O)(=O)NC2=NCCCCC2)c1	-1	-2	35*	1
Clc1cc2cccnc2c2ncccc12	-7	-1	0	106*
C[C@]12C=CC(=O)C=C1CCC1C2CC[C@@]2(C)C1CCC21OCCO1 (stereo partly drawn)	-5	-1	102*	1
